One compound from ChEMBL document CHEMBL4414600, “Discovery of a Furanopyrimidine-Based Epidermal Growth Factor Receptor Inhibitor (DBPR112) as a Clinical Candidate for the Treatment of Non-Small Cell Lung Cancer” (J Med Chem, 2019) can be followed below.

Active and inactive are the calls of the source. The calls are words filed in the database; no cut-off is given here. Bounds are passed on as bounds.

Data set [1] in a line: Oral bioavailability in rat at 23.6 mg/kg. Format: ADME, organism-based. The following applies: in vivo. The procedure, abridged: (§1)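 Rat pharmacokinetics: single IV injection at 5 mg/kg or oral dosing at 20 mg/kg (23.6 mg/kg oral for one compound). Plasma parameters t1/2, CL, Vss, AUC(0-inf), Cmax, Tmax and oral bioavailability F were derived from the concentration–time profiles.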

A short description of data set [2]: Toxicity in athymic NU-Fox1nu nude mouse xenografted with human HCC827 cells assessed as induction of adverse effects at 20 to 50 mg/kg, po dosed via gavage for 5 days/week for 2 consecutive weeks. To be noted: in vivo, 120 h. Format: organism-based. In a few lines:
(§2)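 Male athymic NU-Fox1nu nude mice, 6–8 weeks old, were inoculated subcutaneously at the left flank with 5x10^6 HCC827 (exon 19 Del E746_A750) cells. Oral gavage began at a mean tumor size of about 500 mm³, in 1% methylcellulose/0.5% Tween 80/98.5% water, once daily on days 1-5 and 8-12. Tumor volume (V = 0.5 a × b², caliper) and body weight were tracked.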
A general note: In xenograft studies the graft and the host belong to different species.

A short description of data set [3]: Inhibition of GST-tagged human EGFR D770GY mutant using poly(Glu, Tyr) 4:1 substrate incubated for 120 mins by kinase-Glo plus luminescent kinase assay.
For data set [4], the system named is NCI-H1975. The following applies: Homo sapiens, at 312.5 to 20000 nM.
Data set [5] can be described thus: Toxicity in nude BALB/c mouse xenografted with human NCI-H1975 cells assessed as drug tolerability at 50 mg/kg, po QD for 15 days relative to control. The following applies: in vivo, 360 h. The data set is classed as organism-based. The procedure, abridged: (§3)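 H1975 cells were grown in RPMI1640 with 10% heat-inactivated FBS at 37 °C, 5% CO2, and passaged by trypsin-EDTA. 5x10^6 cells in 0.1 ml PBS were injected subcutaneously at the right flank of BALB/c nude mice. Oral QD dosing for 15 days began at a mean tumor size of 147 mm³, n = 5 per group.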

Data set [6] is described as follows: Toxicity in ICR mouse at 100 mg/kg, po QD for 2 weeks. The data set is classed as organism-based. To be noted: in vivo, 336 h.
Data set [7] concerns the target STE20-like serine/threonine-protein kinase (Homo sapiens) (UniProt Q9H2G2). Nature of the data set: Binding affinity to wild-type human partial length SLK (S14 to A307 residues) expressed in bacterial expression system assessed as residual binding level at 10000 nM by Kinomescan method relative to control. In a few lines: (§4)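 KINOMEScan competition binding panel run at 10,000 nM compound, with results expressed as percent of control binding. S(10) is the fraction of non-mutant kinases below 10% of control, out of 395 tested.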

The subject of data set [8] is NCI-H1975. In words: Antitumor activity against human NCI-H1975 cells xenografted in nude BALB/c mouse assessed as inhibition of tumor growth at 50 mg/kg, po QD for 15 days relative to control. Format: functional. The procedure, abridged:
as §3

The target of data set [9] is Tyrosine-protein kinase BTK (Homo sapiens) (UniProt Q06187). In words: Binding affinity to wild-type human full length BTK (M1 to S659 residues) expressed in mammalian expression system assessed as residual binding level at 10000 nM by Kinomescan method relative to control. The procedure, abridged:
as §4

The nature of data set [10]: in vivo. To be noted: rat, po, 23.6 mg/kg.
A short description of data set [11]: Tmax in rat at 23.6 mg/kg, po. The data set is classed as ADME, organism-based. To be noted: in vivo. In a few lines: as §1
In data set [12] the target is T1, Tyrosine-protein kinase TXK (Homo sapiens) (UniProt P42681).
T1 sequence (whole entry): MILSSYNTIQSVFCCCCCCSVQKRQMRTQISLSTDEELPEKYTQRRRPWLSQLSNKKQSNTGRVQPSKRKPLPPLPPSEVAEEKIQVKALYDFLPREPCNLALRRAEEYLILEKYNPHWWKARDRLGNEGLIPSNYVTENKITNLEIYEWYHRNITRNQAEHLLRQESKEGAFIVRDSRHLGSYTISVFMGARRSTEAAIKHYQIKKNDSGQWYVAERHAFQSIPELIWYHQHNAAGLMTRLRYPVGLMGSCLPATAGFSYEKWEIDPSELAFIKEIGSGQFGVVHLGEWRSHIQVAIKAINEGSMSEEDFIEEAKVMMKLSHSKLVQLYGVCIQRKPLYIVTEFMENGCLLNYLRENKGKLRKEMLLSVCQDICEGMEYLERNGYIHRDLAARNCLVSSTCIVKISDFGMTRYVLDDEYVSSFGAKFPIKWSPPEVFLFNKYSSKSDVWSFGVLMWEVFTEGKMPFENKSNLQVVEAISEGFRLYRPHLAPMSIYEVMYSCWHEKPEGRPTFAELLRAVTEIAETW
In words: Binding affinity to wild-type human partial length TXK (L238 to W527 residues) expressed in bacterial expression system assessed as residual binding level at 10000 nM by Kinomescan method relative to control. The procedure, abridged: as §4

In data set [13] the test system is HCC827. In words: Antitumor activity against human HCC827 cells xenografted in athymic NU-Fox1nu nude mouse assessed as inhibition of tumor growth at 20 to 50 mg/kg, po dosed via gavage for 5 days/week for 2 consecutive weeks. Format: functional, organism-based. The procedure, abridged: as §2
For data set [14], the target named is Receptor tyrosine-protein kinase erbB-2 (Homo sapiens) (UniProt P04626). In words: Binding affinity to wild-type human partial length ERBB2 (K646 to V1225 residues) expressed in mammalian expression system assessed as residual binding level at 10000 nM by Kinomescan method relative to control. The procedure, abridged:
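KINOMEscan competition-binding profiling at a single concentration of 10,000 nM across a panel that included 395 non-mutant kinases. Binding is read out as percent of control. Kinases with less than 10% of control were counted as hits for the S(10) selectivity score, which is the number of non-mutant hits divided by the number of non-mutant kinases tested.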

Data set [15] in a line: Toxicity in nude BALB/c mouse xenografted with human NCI-H1975 cells assessed as induction of body weight loss at 50 mg/kg, po QD for 15 days relative to control. To be noted: in vivo, 360 h. The data set is classed as organism-based. In a few lines: as §3
In data set [16] the target is Serine/threonine-protein kinase 10 (Homo sapiens) (UniProt O94804). Nature of the data set: Binding affinity to wild-type human partial length LOK (E16 to V314 residues) expressed in bacterial expression system assessed as residual binding level at 10000 nM by Kinomescan method relative to control. In a few lines: as §4
Serine/threonine-protein kinase 10 (Homo sapiens), sequence (O94804 whole entry, looked up, the tested form may be a part): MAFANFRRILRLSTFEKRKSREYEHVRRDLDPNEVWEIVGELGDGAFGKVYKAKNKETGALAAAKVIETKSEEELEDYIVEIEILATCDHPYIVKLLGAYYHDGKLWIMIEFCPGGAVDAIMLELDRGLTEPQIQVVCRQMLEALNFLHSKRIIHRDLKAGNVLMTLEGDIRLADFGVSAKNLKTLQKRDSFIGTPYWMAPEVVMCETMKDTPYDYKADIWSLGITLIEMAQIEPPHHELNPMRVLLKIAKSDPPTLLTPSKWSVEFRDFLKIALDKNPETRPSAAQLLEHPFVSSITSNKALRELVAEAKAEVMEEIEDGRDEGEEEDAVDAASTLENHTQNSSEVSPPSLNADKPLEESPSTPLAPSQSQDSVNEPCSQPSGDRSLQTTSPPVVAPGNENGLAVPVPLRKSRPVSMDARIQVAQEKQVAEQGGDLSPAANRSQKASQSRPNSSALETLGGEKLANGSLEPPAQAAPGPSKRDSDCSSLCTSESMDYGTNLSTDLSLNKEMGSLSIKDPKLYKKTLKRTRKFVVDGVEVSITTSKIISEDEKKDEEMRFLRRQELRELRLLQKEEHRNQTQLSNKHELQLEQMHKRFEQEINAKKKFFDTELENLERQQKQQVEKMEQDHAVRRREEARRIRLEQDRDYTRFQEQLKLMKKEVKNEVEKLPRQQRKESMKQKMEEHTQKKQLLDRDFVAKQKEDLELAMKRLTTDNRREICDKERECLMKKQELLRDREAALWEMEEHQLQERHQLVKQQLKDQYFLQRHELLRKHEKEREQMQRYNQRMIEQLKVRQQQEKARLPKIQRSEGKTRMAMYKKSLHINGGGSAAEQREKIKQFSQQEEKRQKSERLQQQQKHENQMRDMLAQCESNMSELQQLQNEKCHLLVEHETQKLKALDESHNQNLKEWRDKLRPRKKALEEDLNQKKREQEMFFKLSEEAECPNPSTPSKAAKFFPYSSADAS
For data set [17], the system named is HCC827. In words: Cytotoxicity in human HCC827 cells assessed as reduction in cell viability incubated for 96 hrs by MTS method. The data set is classed as functional. On the technique in general: Formazan colour is commonly taken as a measure of viable cells.
The target of data set [18] is Receptor tyrosine-protein kinase erbB-4 (Homo sapiens) (UniProt Q15303). Nature of the data set: Binding affinity to wild-type human partial length ERBB4 (L690 to K994 residues) expressed in bacterial expression system assessed as residual binding level at 10000 nM by Kinomescan method relative to control. In a few lines:
as §4

Receptor tyrosine-protein kinase erbB-4 (Homo sapiens), sequence (Q15303 whole entry, the tested form may be a part): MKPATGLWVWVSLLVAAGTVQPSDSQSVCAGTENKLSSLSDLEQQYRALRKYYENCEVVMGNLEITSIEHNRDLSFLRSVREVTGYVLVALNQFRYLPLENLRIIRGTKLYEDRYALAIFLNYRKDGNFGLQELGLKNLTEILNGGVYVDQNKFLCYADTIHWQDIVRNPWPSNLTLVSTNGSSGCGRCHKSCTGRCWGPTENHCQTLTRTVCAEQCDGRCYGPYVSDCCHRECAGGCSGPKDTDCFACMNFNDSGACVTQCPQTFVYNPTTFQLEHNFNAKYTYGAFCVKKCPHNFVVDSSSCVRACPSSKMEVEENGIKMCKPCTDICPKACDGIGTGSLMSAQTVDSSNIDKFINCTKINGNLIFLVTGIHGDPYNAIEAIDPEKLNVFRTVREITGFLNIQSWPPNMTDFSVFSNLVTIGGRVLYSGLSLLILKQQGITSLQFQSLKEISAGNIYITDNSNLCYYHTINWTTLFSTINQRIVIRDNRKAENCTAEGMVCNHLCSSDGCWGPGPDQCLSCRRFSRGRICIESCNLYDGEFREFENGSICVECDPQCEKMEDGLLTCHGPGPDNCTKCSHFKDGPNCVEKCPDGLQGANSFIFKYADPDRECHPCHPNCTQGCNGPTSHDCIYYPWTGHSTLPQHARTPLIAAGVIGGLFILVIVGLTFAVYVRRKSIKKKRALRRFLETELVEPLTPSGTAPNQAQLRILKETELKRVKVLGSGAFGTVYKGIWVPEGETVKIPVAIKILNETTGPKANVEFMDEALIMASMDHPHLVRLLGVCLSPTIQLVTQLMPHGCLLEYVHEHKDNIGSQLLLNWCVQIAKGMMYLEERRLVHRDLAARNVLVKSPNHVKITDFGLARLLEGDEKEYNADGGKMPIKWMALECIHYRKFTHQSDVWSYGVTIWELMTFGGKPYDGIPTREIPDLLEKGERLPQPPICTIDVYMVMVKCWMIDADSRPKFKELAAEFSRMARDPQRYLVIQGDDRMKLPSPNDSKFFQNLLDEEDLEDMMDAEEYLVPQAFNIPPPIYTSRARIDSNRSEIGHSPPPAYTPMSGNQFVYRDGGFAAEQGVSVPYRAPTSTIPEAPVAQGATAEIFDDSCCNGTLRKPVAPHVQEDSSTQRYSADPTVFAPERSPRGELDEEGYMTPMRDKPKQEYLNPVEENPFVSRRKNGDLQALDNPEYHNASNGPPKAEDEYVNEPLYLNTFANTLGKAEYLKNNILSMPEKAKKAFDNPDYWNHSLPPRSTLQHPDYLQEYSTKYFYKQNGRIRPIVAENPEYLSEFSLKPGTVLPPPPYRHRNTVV
Receptor tyrosine-protein kinase erbB-2 (Homo sapiens), sequence (P04626 whole entry, the tested form may be a part): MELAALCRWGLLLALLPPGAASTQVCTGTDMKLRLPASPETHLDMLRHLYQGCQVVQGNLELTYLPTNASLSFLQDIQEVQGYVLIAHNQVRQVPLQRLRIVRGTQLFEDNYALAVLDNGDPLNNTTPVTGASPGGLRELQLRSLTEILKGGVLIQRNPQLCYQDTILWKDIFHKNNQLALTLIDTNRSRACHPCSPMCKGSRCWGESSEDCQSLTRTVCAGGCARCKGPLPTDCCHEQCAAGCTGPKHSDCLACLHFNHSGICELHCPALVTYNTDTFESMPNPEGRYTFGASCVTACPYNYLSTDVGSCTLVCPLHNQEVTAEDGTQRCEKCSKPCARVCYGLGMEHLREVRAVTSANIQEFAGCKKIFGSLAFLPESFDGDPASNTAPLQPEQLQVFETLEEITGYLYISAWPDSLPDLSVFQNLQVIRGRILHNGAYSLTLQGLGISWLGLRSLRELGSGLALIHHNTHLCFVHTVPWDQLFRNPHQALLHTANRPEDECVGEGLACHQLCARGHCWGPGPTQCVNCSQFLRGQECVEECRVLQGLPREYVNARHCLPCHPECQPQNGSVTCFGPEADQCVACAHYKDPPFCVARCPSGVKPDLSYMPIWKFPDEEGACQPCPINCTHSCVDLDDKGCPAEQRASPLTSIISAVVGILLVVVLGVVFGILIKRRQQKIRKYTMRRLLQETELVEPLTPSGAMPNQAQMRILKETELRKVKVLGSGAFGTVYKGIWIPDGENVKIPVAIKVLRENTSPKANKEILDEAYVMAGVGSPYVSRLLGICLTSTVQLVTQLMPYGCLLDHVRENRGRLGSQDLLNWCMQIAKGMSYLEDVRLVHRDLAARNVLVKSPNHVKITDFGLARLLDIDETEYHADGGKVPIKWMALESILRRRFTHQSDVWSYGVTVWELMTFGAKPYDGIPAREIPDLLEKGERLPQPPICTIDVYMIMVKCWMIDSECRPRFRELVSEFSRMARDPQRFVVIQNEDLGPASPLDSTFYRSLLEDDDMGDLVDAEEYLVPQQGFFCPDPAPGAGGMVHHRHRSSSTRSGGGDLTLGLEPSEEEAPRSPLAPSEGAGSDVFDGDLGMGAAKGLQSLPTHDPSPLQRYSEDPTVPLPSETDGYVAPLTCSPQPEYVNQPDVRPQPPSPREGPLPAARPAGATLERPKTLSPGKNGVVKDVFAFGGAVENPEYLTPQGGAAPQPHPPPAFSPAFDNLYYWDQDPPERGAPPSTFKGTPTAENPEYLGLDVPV
Tyrosine-protein kinase BTK (Homo sapiens), sequence (Q06187 whole entry, the tested form may be a part): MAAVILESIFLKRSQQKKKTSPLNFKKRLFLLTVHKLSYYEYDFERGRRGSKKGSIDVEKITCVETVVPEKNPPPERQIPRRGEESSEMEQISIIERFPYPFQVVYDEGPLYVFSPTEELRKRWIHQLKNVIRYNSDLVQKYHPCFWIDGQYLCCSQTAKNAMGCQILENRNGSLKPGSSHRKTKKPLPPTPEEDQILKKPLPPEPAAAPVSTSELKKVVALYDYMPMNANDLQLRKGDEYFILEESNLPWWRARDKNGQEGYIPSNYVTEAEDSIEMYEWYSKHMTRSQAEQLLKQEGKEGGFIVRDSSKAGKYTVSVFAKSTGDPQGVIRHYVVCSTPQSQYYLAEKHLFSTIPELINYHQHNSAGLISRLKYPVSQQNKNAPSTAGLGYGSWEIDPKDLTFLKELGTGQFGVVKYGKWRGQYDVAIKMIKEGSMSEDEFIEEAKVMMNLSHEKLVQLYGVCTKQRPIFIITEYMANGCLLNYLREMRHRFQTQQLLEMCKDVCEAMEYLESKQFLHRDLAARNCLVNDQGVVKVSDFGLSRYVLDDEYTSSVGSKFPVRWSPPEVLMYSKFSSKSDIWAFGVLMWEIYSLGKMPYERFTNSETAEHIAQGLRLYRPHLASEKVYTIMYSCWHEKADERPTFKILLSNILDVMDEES

As a reminder, the bioavailability is dose-corrected exposure relative to a reference, in per cent. A higher bioavailability goes with good availability. By IC50 is commonly meant the concentration that gives 50% inhibition. What is called half-life is the time in which the quantity being followed falls by half. Low values mean rapid decline, high ones slow decline. By Tmax is commonly meant the time at which the peak concentration occurs. Broadly, the CC50 is the concentration that lowers cell viability or growth by half. In the case of `CN(C)C/C=C/C(=O)Nc1cccc(-c2c(-c3ccccc3)oc3ncnc(N[C@H](CO)c4ccccc4)c23)c1`, the bioavailability in [1] was 41.5%. For the same compound, the Activity result is “Non-Toxic” in data set [2]; “Non-Toxic” in data set [5]; “Toxic” in data set [6]; below 10% in [7]; 3% in data set [9]; below 10% in data set [12]. Besides, the Activity was 0% in [14], “Non-Toxic” in data set [15], below 10% in data set [16] and 0.05% in data set [18]. Further, the IC50 in [3] stood at 0.033 nM. Further, the inhibition result in data set [4] was “Dose-dependent effect”. Further, in [8], the TGI was 34%. In data set [10], this compound gave a half-life of 3.4 h. Moreover, the time to peak (Tmax) in [11] is 3.3 h. Moreover, the TGI result in data set [13] is “Active”. In addition, the CC50 in data set [17] worked out at 25 nM.
